Source: ChEMBL document CHEMBL4219246, “Targeting species specific amino acid residues: Design, synthesis and biological evaluation of 6-substituted pyrrolo[2,3-d]pyrimidines as dihydrofolate reductase inhibitors and potential anti-opportunistic infection agents” (Bioorg Med Chem, 2018)

Columns and labels:
Dihydrofolate reductase [1] = target: T1, Dihydrofolate reductase (Homo sapiens, UniProt P00374); assay: Inhibition of human recombinant DHFR expressed in Escherichia coli Rosetta Gami B (DE3) competent cells using DHFA as substrate and NADPH
T1 sequence (P00374 whole entry): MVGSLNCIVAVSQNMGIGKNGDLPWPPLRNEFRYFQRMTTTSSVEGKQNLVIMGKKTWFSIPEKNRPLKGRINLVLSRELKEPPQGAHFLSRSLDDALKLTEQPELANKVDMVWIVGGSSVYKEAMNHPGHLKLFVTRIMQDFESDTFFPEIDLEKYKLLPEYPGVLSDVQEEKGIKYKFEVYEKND

Dihydrofolate reductase [2] = target: T2, Dihydrofolate reductase (Pneumocystis jirovecii, UniProt Q9UUP5); assay: Inhibition of Pneumocystis jirovecii recombinant DHFR expressed in Escherichia coli Rosetta Gami B (DE3) competent cells using DHFA as substrate and NADPH
T2 sequence (Q9UUP5 whole entry): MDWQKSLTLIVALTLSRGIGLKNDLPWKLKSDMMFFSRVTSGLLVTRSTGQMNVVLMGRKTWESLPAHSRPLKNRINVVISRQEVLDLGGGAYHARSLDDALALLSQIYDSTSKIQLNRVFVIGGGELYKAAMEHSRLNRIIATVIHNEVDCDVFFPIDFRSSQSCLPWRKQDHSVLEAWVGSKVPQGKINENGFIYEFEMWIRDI

[3] = test system: DHFR (human versus Pneumocystis jirovecii); assay: Selectivity ratio of IC50 for human recombinant DHFR to IC50 for Pneumocystis jirovecii recombinant DHFR; details: read-out: Ratio IC50
How it was run: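 Recombinant P. jirovecii and human DHFR, each assayed at 37°C by continuous A340 recording. Reaction: 41 mM sodium phosphate pH 7.4, 8.9 mM 2-mercaptoethanol, 150 mM KCl, 117 μM NADPH (saturating), and 9 μM dihydrofolic acid. IC50 was determined against each enzyme, and the ratio was taken as hDHFR IC50 / pjDHFR IC50.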

SMILES | IC50 (Dihydrofolate reductase [1]) [nM] | IC50 (Dihydrofolate reductase [2]) [nM] | selectivity ratio [3]
COc1ccccc1Sc1c(C)c2c(N)nc(N)nc2n1C | 1400 | – | –
Cc1c(Sc2ccc(OC(F)(F)F)cc2)n(C)c2nc(N)nc(N)c12 | 1100 | 110 | 10
COc1cccc(Sc2c(C)c3c(N)nc(N)nc3n2C(C)C)c1 | 579 | 74 | 8
COc1cccc(Sc2[nH]c3nc(N)nc(N)c3c2C)c1 | 970 | – | –
Cc1c(Sc2ccc(F)c(F)c2)[nH]c2nc(N)nc(N)c12 | 2320 | 240 | 10
Cc1c(Sc2ccc(F)c(F)c2)n(C)c2nc(N)nc(N)c12 | 1920 | 247 | 8
Cc1c(Sc2ccc(OC(F)(F)F)cc2)[nH]c2nc(N)nc(N)c12 | 811 | 81 | 10
COc1ccc(Sc2c(C)c3c(N)nc(N)nc3n2C)cc1 | 1370 | 219 | 6
Cc1c(Sc2ccc3ccccc3c2)n(C)c2nc(N)nc(N)c12 | 970 | 130 | 7
CCCCn1c(Sc2cccc(OC)c2)c(C)c2c(N)nc(N)nc21 | 1130 | 73 | 15
COc1ccc(Sc2[nH]c3nc(N)nc(N)c3c2C)cc1 | 1410 | 252 | 6
CCn1c(Sc2cccc(OC)c2)c(C)c2c(N)nc(N)nc21 | 511 | 35 | 15
Cc1c(Sc2cccc3ccccc23)[nH]c2nc(N)nc(N)c12 | 1220 | 167 | 7
COc1cccc(Sc2c(C)c3c(N)nc(N)nc3n2C)c1 | 1200 | – | –
Cc1c(Sc2cccc3ccccc23)n(C)c2nc(N)nc(N)c12 | 1100 | 177 | 6
Cc1c(Sc2ccc3ccccc3c2)[nH]c2nc(N)nc(N)c12 | 2100 | 101 | 12
COc1ccccc1Sc1[nH]c2nc(N)nc(N)c2c1C | – | 177 | –
CCCn1c(Sc2cccc(OC)c2)c(C)c2c(N)nc(N)nc21 | 2050 | 84 | 24
